Experimental data taken from ChEMBL document CHEMBL2406994, “Novel triple reuptake inhibitors with low risk of CAD associated liabilities: design, synthesis and biological activities of 4-[(1S)-1-(3,4-dichlorophenyl)-2-methoxyethyl]piperidine and related compounds” (Bioorg Med Chem, 2013).
The source made the active and inactive calls. No cut-off for these calls is given here.

Tested on: Mus musculus
Test: Ex vivo receptor occupancy of NET in po dosed ICR mouse after 1 hr in presence of [3H]-nisoxetine
Type: functional, organism-based
Details: not given
Summary of the method: (§1)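 Oral dosing in mice; 1 h later, frontal cortex and striatum dissected. Unwashed homogenate incubated with [³H]-citalopram (25 nM, SERT), [³H]-nisoxetine (25 nM, NET) or [³H]-WIN35428 (50 nM, DAT). Occupancy taken as percent inhibition of specific binding.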

Q: For `COC[C@H](c1ccc(Cl)c(Cl)c1)C1CCNCC1.Cl`, which Activity is on record?
A: Dose-dependent effect

Biological target: CYP2D6 (Homo sapiens, UniProt P10635)
Sequence (P10635 whole entry): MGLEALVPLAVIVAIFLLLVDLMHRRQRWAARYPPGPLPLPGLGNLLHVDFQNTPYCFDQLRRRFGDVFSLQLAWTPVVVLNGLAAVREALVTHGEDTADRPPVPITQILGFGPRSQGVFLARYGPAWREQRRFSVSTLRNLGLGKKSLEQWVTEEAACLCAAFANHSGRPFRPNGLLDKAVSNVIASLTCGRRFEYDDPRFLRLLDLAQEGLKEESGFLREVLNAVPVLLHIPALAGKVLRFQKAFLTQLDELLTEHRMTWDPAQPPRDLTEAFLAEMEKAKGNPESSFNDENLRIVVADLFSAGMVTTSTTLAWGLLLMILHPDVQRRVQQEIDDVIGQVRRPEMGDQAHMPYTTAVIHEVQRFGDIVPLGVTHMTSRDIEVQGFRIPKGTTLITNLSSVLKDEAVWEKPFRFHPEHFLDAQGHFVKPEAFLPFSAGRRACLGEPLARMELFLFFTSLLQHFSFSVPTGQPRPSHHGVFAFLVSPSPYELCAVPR
Test: Inhibition of CYP2D6 (unknown origin) assessed as 1'-hydroxybufuralol production at 10 uM after 20 mins by LC/MS/MS analysis relative to control
Type: ADME
Details: probe bufuralol (measured as 1'-hydroxybufuralol production)
Summary of the method: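 10 µmol/L bufuralol incubated with 2 nmol/L CYP2D6 from insect cells expressing the enzyme, with 10 µmol/L test compound, for 20 min at 37 °C. 1'-hydroxybufuralol quantified by LC/MS/MS. Expressed as % inhibition.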

Q: `COC[C@H](c1ccc(Cl)c(Cl)c1)C1CCNCC1.Cl` was tested. Which inhibition at 20 min, 10 µM did it give?
A: 14%

Q: `COC[C@@H](c1ccc(Cl)c(Cl)c1)C1CCNCC1.Cl` was tested. Which inhibition at 20 min, 10 µM did it give?
A: 13%

Q: Which inhibition at 20 min, 10 µM does the source give for `CSCC(c1ccc(Cl)c(Cl)c1)C1CCNCC1.Cl` (racemic) here?
A: 32%

Q: Which inhibition at 20 min, 10 µM does the source give for `CCSCC(c1ccc(Cl)c(Cl)c1)C1CCNCC1` (racemic) here?
A: 55%

Q: For `CS(=O)(=O)CC(c1ccc(Cl)c(Cl)c1)C1CCNCC1` (racemic), which inhibition at 20 min, 10 µM is on record?
A: 3.9%

Q: For `COC(=O)C(c1ccc(Cl)c(Cl)c1)C1CCNCC1` (racemic), which inhibition at 20 min, 10 µM is on record?
A: 13%

Q: `CCOC(=O)C(c1ccc(Cl)c(Cl)c1)C1CCNCC1` (racemic) was tested. Which inhibition at 20 min, 10 µM did it give?
A: 38%

Q: With `CC(=O)C(c1ccc(Cl)c(Cl)c1)C1CCNCC1.Cl` (racemic) as the compound, how does the inhibition at 20 min, 10 µM read?
A: 11%

Q: How did the inhibition at 20 min, 10 µM turn out when `CCC(=O)C(c1ccc(Cl)c(Cl)c1)C1CCNCC1` (racemic) was run?
A: 6.1%

Biological target: Sodium-dependent serotonin transporter (Homo sapiens, UniProt P31645)
Sequence (P31645 whole entry): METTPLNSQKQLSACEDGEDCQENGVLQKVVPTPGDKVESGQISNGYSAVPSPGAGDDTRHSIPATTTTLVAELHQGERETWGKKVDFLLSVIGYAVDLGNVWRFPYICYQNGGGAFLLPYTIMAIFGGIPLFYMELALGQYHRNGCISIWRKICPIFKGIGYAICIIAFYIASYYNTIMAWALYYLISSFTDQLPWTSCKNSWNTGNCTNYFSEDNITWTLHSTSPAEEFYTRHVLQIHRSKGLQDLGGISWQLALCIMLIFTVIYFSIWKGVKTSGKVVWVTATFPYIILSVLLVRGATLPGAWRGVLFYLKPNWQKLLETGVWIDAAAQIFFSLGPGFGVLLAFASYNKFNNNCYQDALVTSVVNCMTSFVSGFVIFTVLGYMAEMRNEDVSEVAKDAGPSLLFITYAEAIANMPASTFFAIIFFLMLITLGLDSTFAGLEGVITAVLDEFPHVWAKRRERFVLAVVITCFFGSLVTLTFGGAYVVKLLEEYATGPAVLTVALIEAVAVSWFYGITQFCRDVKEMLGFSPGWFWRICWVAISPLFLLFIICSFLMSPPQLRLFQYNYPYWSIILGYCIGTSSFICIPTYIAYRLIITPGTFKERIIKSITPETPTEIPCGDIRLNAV
Test: Displacement of [3H]-hydroxytryptamine from human SERT expressed in CHO cells by TopCounting analysis
Type: cell-based
Details: not given
Summary of the method: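 CHO cells stably expressing human SERT, plated overnight at 3 × 10⁵ cells/mL in HEPES-buffered saline with 0.5% BSA. Compound added, then [³H]-5-HT (200 nM diluted stock). Uptake stopped at 20 min with two PBS washes, then scintillation counting. Activity relative to 10 µM paroxetine.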

Q: With `COC[C@H](c1ccc(Cl)c(Cl)c1)C1CCNCC1.Cl` as the compound, how does the IC50 read?
A: 130 nM

Q: `COC[C@@H](c1ccc(Cl)c(Cl)c1)C1CCNCC1.Cl` was tested. Which IC50 did it give?
A: 5.7 nM

Q: With `CSCC(c1ccc(Cl)c(Cl)c1)C1CCNCC1.Cl` (racemic) as the compound, how does the IC50 read?
A: 9.1 nM

Q: `CCSCC(c1ccc(Cl)c(Cl)c1)C1CCNCC1` (racemic) was tested. Which IC50 did it give?
A: 9.2 nM

Q: Which IC50 does the source give for `CS(=O)(=O)CC(c1ccc(Cl)c(Cl)c1)C1CCNCC1` (racemic) here?
A: 340 nM

Q: How did the IC50 turn out when `COC(=O)C(c1ccc(Cl)c(Cl)c1)C1CCNCC1` (racemic) was run?
A: 5.2 nM

Q: Which IC50 does the source give for `CCOC(=O)C(c1ccc(Cl)c(Cl)c1)C1CCNCC1` (racemic) here?
A: 9.3 nM

Q: For `CC(=O)C(c1ccc(Cl)c(Cl)c1)C1CCNCC1.Cl` (racemic), which IC50 is on record?
A: 21 nM

Q: Which IC50 does the source give for `CCC(=O)C(c1ccc(Cl)c(Cl)c1)C1CCNCC1` (racemic) here?
A: 18 nM

Biological target: Sodium-dependent dopamine transporter (Homo sapiens, UniProt Q01959)
Sequence (Q01959 whole entry): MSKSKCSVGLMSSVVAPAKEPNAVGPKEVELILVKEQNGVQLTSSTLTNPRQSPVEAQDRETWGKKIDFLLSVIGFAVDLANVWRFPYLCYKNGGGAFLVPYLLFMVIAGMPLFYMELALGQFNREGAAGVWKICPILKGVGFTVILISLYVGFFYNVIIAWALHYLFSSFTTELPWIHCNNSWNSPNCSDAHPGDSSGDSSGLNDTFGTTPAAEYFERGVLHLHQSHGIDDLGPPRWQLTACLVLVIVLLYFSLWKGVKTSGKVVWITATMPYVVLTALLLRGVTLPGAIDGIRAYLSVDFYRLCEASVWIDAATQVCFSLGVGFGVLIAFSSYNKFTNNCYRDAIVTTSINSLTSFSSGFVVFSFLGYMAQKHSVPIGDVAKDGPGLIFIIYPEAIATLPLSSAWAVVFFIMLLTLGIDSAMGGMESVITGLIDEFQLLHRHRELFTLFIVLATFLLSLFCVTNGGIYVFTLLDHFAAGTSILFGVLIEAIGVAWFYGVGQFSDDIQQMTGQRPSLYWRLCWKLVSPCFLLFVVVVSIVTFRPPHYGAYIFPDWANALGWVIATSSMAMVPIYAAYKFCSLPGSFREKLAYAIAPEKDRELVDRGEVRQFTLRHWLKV
Test: Displacement of [3H]-dopamine from human DAT expressed in CHO cells by TopCounting analysis
Type: cell-based
Details: not given
Summary of the method: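 CHO cells stably expressing human DAT, plated overnight at 3 × 10⁵ cells/mL in HEPES-buffered saline with 0.5% BSA. Compound added, then [³H]-dopamine (200 nM diluted stock) with cold dopamine. Uptake for 60 min, two PBS washes, scintillation counting. Activity relative to 100 µM nomifensine as 100%. IC50 and 95% CI from n = 2.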

Q: How did the IC50 turn out when `COC[C@H](c1ccc(Cl)c(Cl)c1)C1CCNCC1.Cl` was run?
A: 180 nM

Q: For `COC[C@@H](c1ccc(Cl)c(Cl)c1)C1CCNCC1.Cl`, which IC50 is on record?
A: 470 nM

Q: Which IC50 does the source give for `CSCC(c1ccc(Cl)c(Cl)c1)C1CCNCC1.Cl` (racemic) here?
A: 79 nM

Q: Which IC50 does the source give for `CCSCC(c1ccc(Cl)c(Cl)c1)C1CCNCC1` (racemic) here?
A: 72 nM

Q: For `CS(=O)(=O)CC(c1ccc(Cl)c(Cl)c1)C1CCNCC1` (racemic), which IC50 is on record?
A: 2200 nM

Q: For `COC(=O)C(c1ccc(Cl)c(Cl)c1)C1CCNCC1` (racemic), which IC50 is on record?
A: 220 nM

Q: How did the IC50 turn out when `CCOC(=O)C(c1ccc(Cl)c(Cl)c1)C1CCNCC1` (racemic) was run?
A: 97 nM

Q: Which IC50 does the source give for `CC(=O)C(c1ccc(Cl)c(Cl)c1)C1CCNCC1.Cl` (racemic) here?
A: 180 nM

Q: For `CCC(=O)C(c1ccc(Cl)c(Cl)c1)C1CCNCC1` (racemic), which IC50 is on record?
A: 100 nM

Biological target: Sodium-dependent noradrenaline transporter (Homo sapiens, UniProt P23975)
Sequence (P23975 whole entry): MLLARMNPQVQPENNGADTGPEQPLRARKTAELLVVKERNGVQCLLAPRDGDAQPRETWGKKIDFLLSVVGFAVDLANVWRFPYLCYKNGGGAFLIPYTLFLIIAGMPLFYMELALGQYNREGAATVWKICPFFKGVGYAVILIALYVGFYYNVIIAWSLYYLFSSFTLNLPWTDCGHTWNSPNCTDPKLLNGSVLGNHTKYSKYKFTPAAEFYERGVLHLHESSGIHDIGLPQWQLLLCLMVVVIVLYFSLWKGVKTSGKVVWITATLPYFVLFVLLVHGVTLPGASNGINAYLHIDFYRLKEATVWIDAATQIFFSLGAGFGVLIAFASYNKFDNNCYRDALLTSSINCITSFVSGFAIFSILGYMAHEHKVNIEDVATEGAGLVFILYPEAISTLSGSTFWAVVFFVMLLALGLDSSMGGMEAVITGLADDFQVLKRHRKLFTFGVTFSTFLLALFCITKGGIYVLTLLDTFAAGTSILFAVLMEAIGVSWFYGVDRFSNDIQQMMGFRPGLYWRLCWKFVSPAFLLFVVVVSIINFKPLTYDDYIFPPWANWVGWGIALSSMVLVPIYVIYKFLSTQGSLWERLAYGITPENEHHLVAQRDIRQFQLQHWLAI
Test: Displacement of [3H]-norepinephrine from human NET expressed in CHO cells by TopCounting analysis
Type: cell-based
Details: not given
Summary of the method: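 CHO cells stably expressing human NET, plated overnight at 3 × 10⁵ cells/mL in HEPES-buffered saline with 0.5% BSA. Compound added, then [³H]-norepinephrine (200 nM diluted stock). Uptake stopped at 45 min with two PBS washes, then scintillation counting. IC50 and 95% CI from n = 2.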

Q: With `COC[C@H](c1ccc(Cl)c(Cl)c1)C1CCNCC1.Cl` as the compound, how does the IC50 read?
A: 15 nM

Q: For `COC[C@@H](c1ccc(Cl)c(Cl)c1)C1CCNCC1.Cl`, which IC50 is on record?
A: 21 nM

Q: How did the IC50 turn out when `CSCC(c1ccc(Cl)c(Cl)c1)C1CCNCC1.Cl` (racemic) was run?
A: 9.3 nM

Q: How did the IC50 turn out when `CCSCC(c1ccc(Cl)c(Cl)c1)C1CCNCC1` (racemic) was run?
A: 8.7 nM

Q: For `CS(=O)(=O)CC(c1ccc(Cl)c(Cl)c1)C1CCNCC1` (racemic), which IC50 is on record?
A: 200 nM

Q: Which IC50 does the source give for `COC(=O)C(c1ccc(Cl)c(Cl)c1)C1CCNCC1` (racemic) here?
A: 18 nM

Q: `CCOC(=O)C(c1ccc(Cl)c(Cl)c1)C1CCNCC1` (racemic) was tested. Which IC50 did it give?
A: 12 nM

Q: With `CC(=O)C(c1ccc(Cl)c(Cl)c1)C1CCNCC1.Cl` (racemic) as the compound, how does the IC50 read?
A: 44 nM

Q: Which IC50 does the source give for `CCC(=O)C(c1ccc(Cl)c(Cl)c1)C1CCNCC1` (racemic) here?
A: 28 nM

Tested on: Mus musculus
Test: Antidepressant activity in ICR mouse assessed as 5-HT level at 10 mg/kg, po after 120 mins by microdialysis relative to control
Type: functional
Details: not given
Summary of the method: (§2)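 Male 6-week-old ICR mice; probe implanted stereotaxically into medial prefrontal cortex under pentobarbital, 1 day recovery. Perfusion with Ringer at 2 µL/min; after ≥120 min stabilisation, dialysate collected every 20 min. Baseline from mean of three stable samples. Drug in water given orally at 10 mL/kg; collection continued 120 min. 5-HT, NE and DA measured by HPLC with electrochemical detection.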

Q: How did the Activity turn out when `COC[C@H](c1ccc(Cl)c(Cl)c1)C1CCNCC1.Cl` was run?
A: 180%

Tested on: Mus musculus
Test: Ex vivo receptor occupancy of SERT in po dosed ICR mouse after 1 hr in presence of [3H]-citalopram
Type: functional, organism-based
Details: not given
Summary of the method: as §1

Q: How did the Activity turn out when `COC[C@H](c1ccc(Cl)c(Cl)c1)C1CCNCC1.Cl` was run?
A: Dose-dependent effect

Tested on: Mus musculus
Test: Antidepressant activity in ICR mouse assessed as DA level at 10 mg/kg, po after 120 mins by microdialysis relative to control
Type: functional
Details: not given
Summary of the method: as §2

Q: `COC[C@H](c1ccc(Cl)c(Cl)c1)C1CCNCC1.Cl` was tested. Which Activity did it give?
A: 270%

Tested on: Mus musculus
Test: Antidepressant activity in po dosed ICR mouse assessed as immobility rate after 60 mins by tail suspension test
Type: functional, organism-based
Details: not given
Summary of the method: (§3)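 Male 7-week-old ICR mice, n = 11/group. Drug or vehicle (distilled water) given orally at 10 mL/kg; test run 60 min later. Mice hung by the tail from a strain-gauge hook, and immobility scored from load variation over a 10 min test. Average immobility ratio (%) per group; significance by parametric Williams' test, P < .025.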

Q: `COC[C@H](c1ccc(Cl)c(Cl)c1)C1CCNCC1.Cl` was tested. Which Activity did it give?
A: Dose-dependent effect

Biological target: hERG (KCNH2) (Homo sapiens, UniProt Q12809)
Sequence (Q12809 whole entry): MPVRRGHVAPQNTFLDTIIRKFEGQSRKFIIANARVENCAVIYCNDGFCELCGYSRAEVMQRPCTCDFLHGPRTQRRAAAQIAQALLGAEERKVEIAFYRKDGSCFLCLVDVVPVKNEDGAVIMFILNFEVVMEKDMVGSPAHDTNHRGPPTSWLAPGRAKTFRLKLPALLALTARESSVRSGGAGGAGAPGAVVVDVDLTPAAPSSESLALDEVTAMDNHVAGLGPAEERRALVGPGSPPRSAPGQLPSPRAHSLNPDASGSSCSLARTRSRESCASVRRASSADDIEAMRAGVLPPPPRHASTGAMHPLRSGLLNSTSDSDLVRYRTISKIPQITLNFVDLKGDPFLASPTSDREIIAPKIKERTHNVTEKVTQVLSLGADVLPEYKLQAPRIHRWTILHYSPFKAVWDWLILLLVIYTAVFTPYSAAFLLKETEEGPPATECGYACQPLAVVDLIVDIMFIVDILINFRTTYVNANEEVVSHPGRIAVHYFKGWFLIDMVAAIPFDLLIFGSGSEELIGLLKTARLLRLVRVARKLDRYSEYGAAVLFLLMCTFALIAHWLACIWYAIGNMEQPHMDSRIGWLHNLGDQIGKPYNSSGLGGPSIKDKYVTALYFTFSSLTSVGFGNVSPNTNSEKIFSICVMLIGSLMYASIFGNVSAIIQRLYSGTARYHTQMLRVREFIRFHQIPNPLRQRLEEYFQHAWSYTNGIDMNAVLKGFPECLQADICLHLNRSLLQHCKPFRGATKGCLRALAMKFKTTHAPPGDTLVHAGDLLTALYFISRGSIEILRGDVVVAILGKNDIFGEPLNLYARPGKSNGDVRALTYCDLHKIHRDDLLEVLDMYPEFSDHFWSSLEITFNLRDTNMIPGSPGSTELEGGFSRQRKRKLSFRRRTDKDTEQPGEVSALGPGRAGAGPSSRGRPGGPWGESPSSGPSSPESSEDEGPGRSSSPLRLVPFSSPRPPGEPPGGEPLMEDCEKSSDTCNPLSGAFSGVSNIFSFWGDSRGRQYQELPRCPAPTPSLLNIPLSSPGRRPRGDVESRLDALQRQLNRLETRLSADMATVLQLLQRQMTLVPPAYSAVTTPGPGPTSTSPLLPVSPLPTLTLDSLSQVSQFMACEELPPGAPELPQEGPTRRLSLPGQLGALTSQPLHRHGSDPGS
Test: Inhibition of human ERG channel at 10 uM by ionworks assay relative to control
Details: not given
Summary of the method: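 hERG current measured on IonWorks Quattro with test compound at 10 µM. Expressed as % inhibition.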

Q: With `COC[C@H](c1ccc(Cl)c(Cl)c1)C1CCNCC1.Cl` as the compound, how does the inhibition at 10 µM read?
A: 48%

Q: `COC[C@@H](c1ccc(Cl)c(Cl)c1)C1CCNCC1.Cl` was tested. Which inhibition at 10 µM did it give?
A: 46%

Q: Which inhibition at 10 µM does the source give for `CSCC(c1ccc(Cl)c(Cl)c1)C1CCNCC1.Cl` (racemic) here?
A: 73%

Q: For `CCSCC(c1ccc(Cl)c(Cl)c1)C1CCNCC1` (racemic), which inhibition at 10 µM is on record?
A: 94%

Q: How did the inhibition at 10 µM turn out when `CS(=O)(=O)CC(c1ccc(Cl)c(Cl)c1)C1CCNCC1` (racemic) was run?
A: 9%

Q: With `COC(=O)C(c1ccc(Cl)c(Cl)c1)C1CCNCC1` (racemic) as the compound, how does the inhibition at 10 µM read?
A: 56%

Q: For `CCOC(=O)C(c1ccc(Cl)c(Cl)c1)C1CCNCC1` (racemic), which inhibition at 10 µM is on record?
A: 110%

Q: With `CC(=O)C(c1ccc(Cl)c(Cl)c1)C1CCNCC1.Cl` (racemic) as the compound, how does the inhibition at 10 µM read?
A: 40%

Q: `CCC(=O)C(c1ccc(Cl)c(Cl)c1)C1CCNCC1` (racemic) was tested. Which inhibition at 10 µM did it give?
A: 51%

Tested on: Mus musculus
Test: Antidepressant activity in ICR mouse assessed as NE level at 10 mg/kg, po after 120 mins by microdialysis relative to control
Type: functional
Details: not given
Summary of the method: as §2

Q: For `COC[C@H](c1ccc(Cl)c(Cl)c1)C1CCNCC1.Cl`, which Activity is on record?
A: 400%

Tested on: Mus musculus
Test: Antidepressant activity in orally dosed ICR mouse after 60 mins by tail suspension test
Type: functional
Details: po, 1 h, read-out: MED
Summary of the method: as §3

Q: `COC[C@H](c1ccc(Cl)c(Cl)c1)C1CCNCC1.Cl` was tested. Which minimal effective dose did it give?
A: 10 mg/kg

Q: For `COC[C@@H](c1ccc(Cl)c(Cl)c1)C1CCNCC1.Cl`, which minimal effective dose is on record?
A: 10 mg/kg

Q: `CSCC(c1ccc(Cl)c(Cl)c1)C1CCNCC1.Cl` (racemic) was tested. Which minimal effective dose did it give?
A: 30 mg/kg

Q: `CC(=O)C(c1ccc(Cl)c(Cl)c1)C1CCNCC1.Cl` (racemic) was tested. Which minimal effective dose did it give?
A: 30 mg/kg

Tested on: Mus musculus
Test: Ex vivo receptor occupancy of DAT in po dosed ICR mouse after 1 hr in presence of [3H]-WIN35428
Type: functional, organism-based
Details: not given
Summary of the method: as §1

Q: `COC[C@H](c1ccc(Cl)c(Cl)c1)C1CCNCC1.Cl` was tested. Which Activity did it give?
A: Dose-dependent effect

Tested on: Mus musculus
Test: Antidepressant activity in ICR mouse assessed as reduction in immobility rate at 10 mg/kg, po after 60 mins by tail suspension test
Type: functional, organism-based
Design: dose 10 mg/kg
Details: not given
Summary of the method: as §3

Q: For `COC[C@H](c1ccc(Cl)c(Cl)c1)C1CCNCC1.Cl`, which Activity is on record?
A: Active
